From ChEMBL document CHEMBL3616436, “Synthesis, cytotoxicity and antimicrobial activity of thiourea derivatives incorporating 3-(trifluoromethyl)phenyl moiety” (Eur J Med Chem, 2015)
Values after ≈ are worked out from the molar mass of the structure shown. Active and inactive are the calls of the source. The calls are words filed in the database; no cut-off is given here.

Tests used:
[1] = system: Mammalian orthoreovirus 1; experiment: Antiviral activity against Reovirus type-1 ATCC VR-214 infected in BHK cells assessed as protection against virus-induced cytopathogenicity after 3 to 4 days by MTT assay; type: functional, cell-based; settings: Mammalian orthoreovirus 1, ATCC VR-214, BHK
How it was run: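 Cells seeded in 96-well plates (BHK 5x10^4, MDBK 3x10^4 cells/well), grown overnight to confluence, infected at m.o.i. 0.01 (BHK for Reo-1, MDBK for BVDV); serial compound dilutions in maintenance medium with 0.5% inactivated FBS added after 1 h; viability by MTT after 3–4 days at 37°C; EC50 for 50% protection by linear regression.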

Poliovirus 1 = experiment: Antiviral activity against Poliovirus type 1 ATCC VR-1562 infected in African green monkey Vero 76 cells assessed as reduction of virus-plaque formation after 2 days by crystal violet staining; type: functional, organism-based; settings: Enterovirus C, ATCC VR-1562, Vero, 48 h
Staphylococcus aureus = experiment: Antimicrobial activity against Staphylococcus aureus ATCC 29213 after 18 hrs by twofold serial microdilution method; type: functional; settings: ATCC 29213, 18 h
[2] = system: Staphylococcus epidermidis; experiment: Antimicrobial activity against hospital methicillin-resistant Staphylococcus epidermidis 24/04 after 18 hrs by twofold serial microdilution method; type: functional; settings: 24/04, 18 h
How it was run: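 Twofold serial microdilution in Mueller-Hinton broth. Compound stock was made in DMSO and diluted in sterile water. Tested range was 0.125–512 µg/mL. Final inoculum was 10^5 CFU/mL. Plates were incubated 18 h at 35 °C. MIC is the lowest concentration preventing visible growth.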

CCRF-CEM = experiment: Cytotoxicity against human CCRF-CEM cells after 96 hrs by MTT assay; type: functional
How it was run: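 Leukaemia/lymphoma lines seeded at 1×10^5 cells/ml in RPMI-1640 with 10% FCS and penicillin/streptomycin; incubated with serial dilutions at 37°C, 5% CO2; viability by MTT after 96 h; value is concentration reducing proliferation by 50%, with untreated controls undergoing at least three rounds of multiplication.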

[3] = biological target: T1, Topoisomerase IV (Staphylococcus aureus) (UniProt P0C1U9+P0C1S7); experiment: Inhibition of decatenation activity of DNA topoisomerase 4 in Staphylococcus aureus ATCC 29213 using kDNA as substrate at 1 to 4 ug/ml […] using ethidium bromide staining by agarose gel electrophoresis; type: protein-complex assay
[4] = biological target: T1, Topoisomerase IV (Staphylococcus aureus); experiment: Inhibition of decatenation activity of DNA topoisomerase 4 in hospital methicillin-resistant Staphylococcus aureus 53/05 using kDNA as substrate at 1 to 4 ug/ml after 1 hr using ethidium bromide staining by agarose gel electrophoresis; type: protein-complex assay
[5] = biological target: T1, Topoisomerase IV (Staphylococcus aureus); experiment: Inhibition of decatenation activity of DNA topoisomerase 4 in hospital methicillin-resistant Staphylococcus aureus 54/05 using kDNA as substrate at 1 to 4 ug/ml after 1 hr using ethidium bromide staining by agarose gel electrophoresis; type: protein-complex assay
[6] = biological target: T1, Topoisomerase IV (Staphylococcus aureus); experiment: Inhibition of decatenation activity of DNA topoisomerase 4 in hospital methicillin-resistant Staphylococcus aureus 81/05 using kDNA as substrate at 1 to 4 ug/ml after 1 hr using ethidium bromide staining by agarose gel electrophoresis; type: protein-complex assay
[7] = biological target: T1, Topoisomerase IV (Staphylococcus aureus); experiment: Inhibition of decatenation activity of DNA topoisomerase 4 in hospital methicillin-resistant Staphylococcus aureus 522/11 using kDNA as substrate at 1 to 4 ug/ml after 1 hr using ethidium bromide staining by agarose gel electrophoresis; type: protein-complex assay
[8] = system: Staphylococcus epidermidis; experiment: Inhibition of biofilm formation in Staphylococcus epidermidis […]/[…] after 24 hrs using MTT staining by spectrophotometer analysis; type: functional, organism-based; settings: 16/04, 24 h
[9] = system: Staphylococcus epidermidis; experiment: Inhibition of biofilm formation in Staphylococcus epidermidis 24/04 after 24 hrs using MTT staining by spectrophotometer analysis; type: functional, organism-based; settings: 24/04, 24 h
[10] = system: Staphylococcus epidermidis; experiment: Inhibition of biofilm formation in Staphylococcus epidermidis ATCC 12228 at 4 ug/ml after 24 hrs using MTT staining by spectrophotometer analysis; type: functional; settings: ATCC 12228, 24 h
How it was run: (§1)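 Methicillin-resistant hospital isolates or ATCC strains of S. epidermidis were grown overnight in tryptone soy broth with 0.5% glucose. Inoculum of 10^7 CFU/mL was mixed 1:1 with compound in TSB-glucose and incubated 24 h at 37 °C. Non-adherent cells were washed off with PBS, and wells were stained with MTT (0.5% in PBS) for 2 h at 37 °C. Stain was solubilized in DMSO/glycine buffer and read at A554. Inhibition is relative to drug-free control; quadruplicates.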

[11] = system: Staphylococcus epidermidis; experiment: Inhibition of biofilm formation in Staphylococcus epidermidis 62/04 at 4 ug/ml after 24 hrs using MTT staining by spectrophotometer analysis; type: functional; settings: 62/04, 24 h; how it was run: as §1
[12] = biological target: T1, Topoisomerase IV (Staphylococcus aureus); experiment: Inhibition of decatenation activity of DNA topoisomerase 4 in Staphylococcus aureus NCTC 4163 using kDNA as substrate at 32 ug/ml […] using ethidium bromide staining by agarose gel electrophoresis; type: protein-complex assay
[13] = biological target: T1, Topoisomerase IV (Staphylococcus aureus); experiment: Inhibition of decatenation activity of DNA topoisomerase 4 in Staphylococcus aureus ATCC 25923 using kDNA as substrate at 32 ug/ml after 1 hr using ethidium bromide staining by agarose gel electrophoresis; type: protein-complex assay
How it was run: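 Kit-supplied S. aureus topoisomerase IV, 1 U, with 200 ng kDNA in the supplied assay buffer. Reactions ran 30 min at 37 °C with compound at 1, 4 or 32 µg/ml. They were stopped with STEB and extracted with chloroform/isoamyl alcohol (24:1). Products were run on 1% agarose in TAE for 1 h at 120 V and visualised with ethidium bromide under UV. Controls were no-enzyme, no-compound and ±DMSO.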

[14] = biological target: T1, Topoisomerase IV (Staphylococcus aureus); experiment: Inhibition of decatenation activity of DNA topoisomerase 4 in Staphylococcus aureus ATCC 29213 using kDNA as substrate at 32 ug/ml […] using ethidium bromide staining by agarose gel electrophoresis; type: protein-complex assay
[15] = biological target: T2, DNA topoisomerase 4 (Staphylococcus epidermidis) (UniProt Q5HPI6+Q5HPI5); experiment: Inhibition of decatenation activity of DNA topoisomerase 4 in Staphylococcus epidermidis ATCC 12228 using kDNA as substrate at 32 ug/ml after 1 hr using ethidium bromide staining by agarose gel electrophoresis; type: protein assay
[16] = biological target: T1, Topoisomerase IV (Staphylococcus aureus); experiment: Inhibition of decatenation activity of DNA topoisomerase 4 in hospital methicillin-resistant Staphylococcus aureus 54/05 using kDNA as substrate at 32 ug/ml after 1 hr using ethidium bromide staining by agarose gel electrophoresis; type: protein-complex assay
[17] = biological target: T1, Topoisomerase IV (Staphylococcus aureus); experiment: Inhibition of decatenation activity of DNA topoisomerase 4 in hospital methicillin-resistant Staphylococcus aureus 573/11 using kDNA as substrate at 32 ug/ml after 1 hr using ethidium bromide staining by agarose gel electrophoresis; type: protein-complex assay
[18] = biological target: T2, DNA topoisomerase 4 (Staphylococcus epidermidis); experiment: Inhibition of decatenation activity of DNA topoisomerase 4 in hospital methicillin-resistant Staphylococcus epidermidis 23/04 using kDNA as substrate at 32 ug/ml after 1 hr using ethidium bromide staining by agarose gel electrophoresis; type: protein assay
[19] = biological target: T2, DNA topoisomerase 4 (Staphylococcus epidermidis); experiment: Inhibition of decatenation activity of DNA topoisomerase 4 in hospital methicillin-resistant Staphylococcus epidermidis 151/04 using kDNA as substrate at 32 ug/ml after 1 hr using ethidium bromide staining by agarose gel electrophoresis; type: protein assay

T2 sequence (Q5HPI5 whole entry, looked up): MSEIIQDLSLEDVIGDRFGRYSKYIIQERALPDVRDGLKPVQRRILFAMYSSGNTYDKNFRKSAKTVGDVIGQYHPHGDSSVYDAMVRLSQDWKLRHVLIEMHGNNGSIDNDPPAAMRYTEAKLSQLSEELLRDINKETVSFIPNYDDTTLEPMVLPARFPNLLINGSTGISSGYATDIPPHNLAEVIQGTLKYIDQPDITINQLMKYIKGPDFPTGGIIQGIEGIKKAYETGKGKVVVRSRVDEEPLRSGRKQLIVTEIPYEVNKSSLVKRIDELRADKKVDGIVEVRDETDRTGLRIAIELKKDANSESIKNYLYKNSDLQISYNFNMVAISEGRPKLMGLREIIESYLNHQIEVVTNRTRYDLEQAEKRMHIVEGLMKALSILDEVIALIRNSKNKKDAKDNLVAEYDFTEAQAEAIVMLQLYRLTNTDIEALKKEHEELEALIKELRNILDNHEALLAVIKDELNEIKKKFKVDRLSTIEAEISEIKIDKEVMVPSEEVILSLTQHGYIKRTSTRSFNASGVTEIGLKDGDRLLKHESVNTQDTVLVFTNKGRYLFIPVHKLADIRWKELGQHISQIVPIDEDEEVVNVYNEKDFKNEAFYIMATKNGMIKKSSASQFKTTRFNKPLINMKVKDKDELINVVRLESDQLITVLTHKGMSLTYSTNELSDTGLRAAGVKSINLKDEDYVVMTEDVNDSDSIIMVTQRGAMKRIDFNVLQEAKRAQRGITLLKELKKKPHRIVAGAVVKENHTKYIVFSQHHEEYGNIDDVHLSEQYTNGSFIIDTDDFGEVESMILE
T2 sequence (Q5HPI6 whole entry, looked up): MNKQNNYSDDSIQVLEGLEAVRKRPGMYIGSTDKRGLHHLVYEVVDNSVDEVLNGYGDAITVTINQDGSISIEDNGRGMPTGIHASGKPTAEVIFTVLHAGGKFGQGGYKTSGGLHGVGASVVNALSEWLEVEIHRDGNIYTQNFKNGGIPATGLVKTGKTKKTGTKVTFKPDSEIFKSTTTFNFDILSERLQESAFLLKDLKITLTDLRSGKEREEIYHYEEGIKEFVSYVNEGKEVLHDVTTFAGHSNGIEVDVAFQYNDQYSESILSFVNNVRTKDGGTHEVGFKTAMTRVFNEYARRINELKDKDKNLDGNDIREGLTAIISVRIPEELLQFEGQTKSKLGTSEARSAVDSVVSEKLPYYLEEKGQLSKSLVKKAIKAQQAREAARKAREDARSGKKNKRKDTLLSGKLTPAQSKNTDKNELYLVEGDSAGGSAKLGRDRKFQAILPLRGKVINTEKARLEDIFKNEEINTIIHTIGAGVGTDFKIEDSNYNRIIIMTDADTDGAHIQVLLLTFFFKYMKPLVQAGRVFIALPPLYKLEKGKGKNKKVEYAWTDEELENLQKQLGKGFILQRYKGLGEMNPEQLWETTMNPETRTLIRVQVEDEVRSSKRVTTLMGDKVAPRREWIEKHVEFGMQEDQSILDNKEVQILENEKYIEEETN

Row | SMILES | EC50 [1] [µM] | EC50 (Poliovirus 1) [µM] | MIC (Staphylococcus aureus) [µg/mL] | MIC [2] [µg/mL] | CC50 (CCRF-CEM) [µM] | inhibition [3] | inhibition [4] | inhibition [5] | inhibition [6] | inhibition [7] | IC50 [8] [µg/mL] | IC50 [9] [µg/mL] | inhibition at 4 µg/mL [10] [%] | inhibition at 4 µg/mL [11] [%] | inhibition [12] | inhibition [13] | inhibition [14] | inhibition [15] | inhibition [16] | inhibition [17] | other results
1 | Fc1cccc(NC(=S)Nc2cccc(C(F)(F)F)c2)c1 | > 9.4 | > 20 | 8 (≈ 25.5 µM) | 8 (≈ 25.5 µM) | – | – | – | – | – | – | – | – | – | – | – | – | – | – | – | – | –
2 | FC(F)(F)c1cccc(NC(S)=NCc2ccccc2)c1 | > 45 | > 35 | 8 (≈ 25.8 µM) | 16 (≈ 51.6 µM) | – | – | – | – | – | – | – | – | – | – | – | – | – | – | – | – | –
3 | FC(F)(F)c1cccc(NC(S)=Nc2ccc(Cl)c(Cl)c2)c1 | > 9.5 | > 16 | 0.5 (≈ 1.37 µM) | 1 (≈ 2.74 µM) | 8 | – | – | – | – | – | – | – | – | – | – | – | – | – | – | – | –
4 | O=C(O)c1cn(C2CC2)c2cc(N3CCNCC3)c(F)cc2c1=O [CIPROFLOXACIN] | – | – | 0.5 (≈ 1.51 µM) | 64 (≈ 193 µM) | – | Active | Active | Active | Active | Active | 6.81 (≈ 20.6 µM) | 12.9 (≈ 39.1 µM) | 21.3 | 59.9 | Active | Active | Active | Active | Active | Active | inhibition [18]: Active; inhibition [19]: Active
5 | Fc1ccc(NC(=S)Nc2cccc(C(F)(F)F)c2)cc1Cl | > 10 | > 20 | 1 (≈ 2.87 µM) | 1 (≈ 2.87 µM) | 7 | Active | Active | Active | Active | Active | 1.35 (≈ 3.87 µM) | 1.59 (≈ 4.56 µM) | 95.2 | 89.7 | Active | Active | Active | Active | Active | Active | inhibition [18]: Active; inhibition [19]: Active
6 | FC(F)(F)c1cccc(NC(=S)NCCc2ccccc2)c1 | > 29 | > 46 | 8 (≈ 24.7 µM) | 16 (≈ 49.3 µM) | – | – | – | – | – | – | – | – | – | – | – | – | – | – | – | – | –
7 | FC(F)(F)c1cccc(NC(=S)Nc2cccc(Br)c2)c1 | > 10 | > 14 | 1 (≈ 2.67 µM) | 4 (≈ 10.7 µM) | 9.3 | Active | Active | Active | Active | Active | 3.91 (≈ 10.4 µM) | 3.01 (≈ 8.02 µM) | 87 | 84.8 | Active | Active | Active | Active | Active | Active | inhibition [18]: Active; inhibition [19]: Active
8 | FC(F)(F)c1cccc(NC(=S)Nc2ccc(Cl)cc2)c1 | > 10 | > 11 | 8 (≈ 24.2 µM) | 16 (≈ 48.4 µM) | 12 | – | – | – | – | – | – | – | – | – | – | – | – | – | – | – | –
